In ChEMBL document CHEMBL4033790, “Design and Synthesis of Novel Deuterated Ligands Functionally Selective for the γ-Aminobutyric Acid Type A Receptor (GABAAR) α6 Subtype with Improved Metabolic Stability and Enhanced Bioavailability” (J Med Chem, 2018):
≈ marks a conversion by molar mass, not a printed value. Each block holds one molecule with its values, some of them ahead of it. Calls of active or inactive are those of the source. The calls are words filed in the database; no cut-off is given here.

What was measured:
[1] = Drug level in human liver microsomes treated with 7-Methoxy-d3-2-(6-methoxypyridin-3-yl)-2,5-dihydro-3Hpyrazolo[4,3-c]quinolin-3-one after 60 mins by LC-MS analysis; format: ADME; settings: 1 h
[2] = Drug level in mouse liver microsomes treated with 7-Methoxy-d3-2-(6-methoxypyridin-3-yl)-2,5-dihydro-3Hpyrazolo[4,3-c]quinolin-3-one after 60 mins by LC-MS analysis; format: ADME; settings: 1 h
[3] = Drug level in human liver microsomes treated with 7-Methoxy-2-(6-methoxy-d3-pyridin-3-yl)-2,5-dihydro-3Hpyrazolo[4,3-c]quinolin-3-one after 60 mins by LC-MS analysis; format: ADME; settings: 1 h
[4] = Drug level in mouse liver microsomes treated with 7-Methoxy-2-(6-methoxy-d3-pyridin-3-yl)-2,5-dihydro-3Hpyrazolo[4,3-c]quinolin-3-one after 60 mins by LC-MS analysis; format: ADME; settings: 1 h
[5] = Drug level in human liver microsomes treated with 7-Methoxy-d3-2-(4-methoxyphenyl)-2,5-dihydro-3H-pyrazolo-[4,3-c]quinolin-3-one after 60 mins by LC-MS analysis; format: ADME; settings: 1 h
[6] = Drug level in mouse liver microsomes treated with 7-Methoxy-d3-2-(4-methoxyphenyl)-2,5-dihydro-3H-pyrazolo-[4,3-c]quinolin-3-one after 60 mins by LC-MS analysis; format: ADME; settings: 1 h
[7] = Drug level in mouse liver microsomes treated with 7-Methoxy-2-(4-methoxy-d3-phenyl)-2,5-dihydro-3H-pyrazolo-[4,3-c]quinolin-3-one after 60 mins by LC-MS analysis; format: ADME; settings: 1 h
[8] = Drug level in human liver microsomes treated with 7-Methoxy-2-(4-methoxy-d3-phenyl)-2,5-dihydro-3H-pyrazolo-[4,3-c]quinolin-3-one after 60 mins by LC-MS analysis; format: ADME; settings: 1 h
Liver = assay: Half life in human liver microsomes at 10 uM by LC-MS/MS analysis; format: ADME, microsome
Summary of the method: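 Compound at 10 μM final was preincubated 5 min at 37 °C with NADPH regenerating system in phosphate buffer, pH 7.4. Human or mouse liver microsomes (0.5 mg/mL protein) were added to start the reaction. Samples were taken at 0 (no microsomes) and 10–60 min and measured by LC-MS/MS against an internal standard. Half-life = 0.693/k, with k the slope of ln peak-area ratio versus time. Three experiments, each in duplicate.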

[9] = Metabolic stability in human liver microsomes assessed as parent compound remaining at 10 uM after 60 mins by LC-MS analysis; format: ADME, microsome; settings: read-out: Stability
Summary of the method: (§1)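 The 60 min samples of the microsomal incubation (10 μM compound, human or mouse liver microsomes at 0.5 mg/mL, NADPH regenerating system, 37 °C) were analysed by LC-MS. Detection used SIM mode with dual ESI/APCI ionization, calibrated to the retention times and masses of the parent and its O-demethylated metabolites. Peak intensities were measured.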

[10] = Metabolic stability in mouse liver microsomes assessed as parent compound remaining at 10 uM after 60 mins by LC-MS analysis; format: ADME, microsome; settings: read-out: Stability; summary of the method: as §1
[11] = Aqueous solubility of the compound in DI water at pH 7 after 2 hrs by LC-MS analysis; format: physicochemical; settings: buffer, pH 7, 2 h
Summary of the method: (§2)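 10 mg compound dissolved in 2 mL DMAC; 10 μL of this added to 2 mL DI water (pH 7, sonicated) or 2 mL 0.01 M aq HCl (pH 2), held 2 h at 37 °C. Filtered through 0.45 micron filter, then quantified by LC-MS in SIM mode against calibration curves of standards in DMAC (n = 5); n=3.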

[12] = Solubility of the compound in 0.01M HCl at pH 2 after 2 hrs by LC-MS analysis; format: physicochemical; settings: buffer, pH 2, 2 h; summary of the method: as §2
[13] = molecular target: GABA-A receptor; alpha-1/beta-3/gamma-2 (Homo sapiens) (UniProt P14867+P18507+P28472); assay: Positive allosteric modulation of GABA-A receptor alpha1beta3gamma2 (unknown origin) expressed in Xenopus laevis oocytes assessed as potentiation of EC3 GABA induced currents up to 1 uM at -60 mV holding potential by electrophysiological method relative to GABA; format: cell-based
Summary of the method: (§3)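 Stage 5–6 defolliculated Xenopus oocytes were injected with 2.5 ng total mRNA per oocyte: α1, α2, α3 or α5 with β3 and γ2 at 1:1:5, and α4 or α6 with β3 and γ2 at 3:1:5. Oocytes were kept ≥36 h at 18 °C in NDE medium before recording. Compounds were co-applied with GABA titrated to EC3-5 for each oocyte. Curves were fitted with the Hill equation; mean ± SEM from ≥3 oocytes across two batches.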

[14] = molecular target: GABA-A receptor; alpha-6/beta-3/gamma-2 (Homo sapiens) (UniProt P18507+P28472+Q16445); assay: Positive allosteric modulation of GABA-A receptor alpha6beta3gamma2 (unknown origin) expressed in Xenopus laevis oocytes assessed as potentiation of EC3 GABA induced currents at 30 uM at -60 mV holding potential by electrophysiological method relative to GABA; format: cell-based; summary of the method: as §3
[15] = molecular target: GABA-A receptor; alpha-2/beta-3/gamma-2 (Homo sapiens) (UniProt P18507+P28472+P47869); assay: Positive allosteric modulation of GABA-A receptor alpha2beta3gamma2 (unknown origin) expressed in Xenopus laevis oocytes assessed as potentiation of EC3 GABA induced currents up to 1 uM at -60 mV holding potential by electrophysiological method relative to GABA; format: cell-based; summary of the method: as §3
[16] = molecular target: GABA-A receptor; alpha-3/beta-3/gamma-2 (Homo sapiens) (UniProt P18507+P28472+P34903); assay: Positive allosteric modulation of GABA-A receptor alpha3beta3gamma2 (unknown origin) expressed in Xenopus laevis oocytes assessed as potentiation of EC3 GABA induced currents up to 1 uM at -60 mV holding potential by electrophysiological method relative to GABA; format: cell-based; summary of the method: as §3
[17] = molecular target: GABA A receptor alpha-4/beta-3/gamma-2 (Homo sapiens) (UniProt P18507+P28472+P48169); assay: Positive allosteric modulation of GABA-A receptor alpha4beta3gamma2 (unknown origin) expressed in Xenopus laevis oocytes assessed as potentiation of EC3 GABA induced currents up to 1 uM at -60 mV holding potential by electrophysiological method relative to GABA; format: cell-based; summary of the method: as §3
[18] = molecular target: GABA-A receptor; alpha-5/beta-3/gamma-2 (Homo sapiens) (UniProt P18507+P28472+P31644); assay: Positive allosteric modulation of GABA-A receptor alpha5beta3gamma2 (unknown origin) expressed in Xenopus laevis oocytes assessed as potentiation of EC3 GABA induced currents up to 1 uM at -60 mV holding potential by electrophysiological method relative to GABA; format: cell-based; summary of the method: as §3
Rattus norvegicus = organism: Rattus norvegicus; assay: Displacement of [3H]-flunitrazepam from rat brain GABA-A receptor benzodiazepine site […] at 10 uM after 60 to 90 mins by scintillation counting; settings: tested as the 2H-labelled form
[19] = molecular target: 5-hydroxytryptamine receptor 7 (Homo sapiens) (UniProt P34969); assay: Displacement of [3H]-LSD from human recombinant 5HT7 receptor expressed in HEK293 cells at 10 uM after 60 to 90 mins by scintillation counting; format: cell-based; settings: tested as the 2H-labelled form
[20] = molecular target: Mu-type opioid receptor (Homo sapiens) (UniProt P35372); assay: Displacement of [3H]-DAMGO from human recombinant MOR expressed in HEK293 cells at 10 uM after 60 to 90 mins by scintillation counting; format: cell-based; settings: tested as the 2H-labelled form
[21] = molecular target: 5-hydroxytryptamine receptor 2B (Homo sapiens) (UniProt P41595); assay: Displacement of [3H]-LSD from human recombinant 5HT2B receptor expressed in HEK293 cells at 10 uM after 60 to 90 mins by scintillation counting; format: cell-based; settings: tested as the 2H-labelled form
[22] = molecular target: T1, 5-hydroxytryptamine receptor 2C (Homo sapiens) (UniProt P28335); assay: Displacement of [3H]-mesulergine from human recombinant 5HT2C receptor expressed in HEK293T cells at 10 uM after 60 to 90 mins by scintillation counting; format: cell-based; settings: HEK-293T, tested as the 2H-labelled form
T1 sequence (whole entry): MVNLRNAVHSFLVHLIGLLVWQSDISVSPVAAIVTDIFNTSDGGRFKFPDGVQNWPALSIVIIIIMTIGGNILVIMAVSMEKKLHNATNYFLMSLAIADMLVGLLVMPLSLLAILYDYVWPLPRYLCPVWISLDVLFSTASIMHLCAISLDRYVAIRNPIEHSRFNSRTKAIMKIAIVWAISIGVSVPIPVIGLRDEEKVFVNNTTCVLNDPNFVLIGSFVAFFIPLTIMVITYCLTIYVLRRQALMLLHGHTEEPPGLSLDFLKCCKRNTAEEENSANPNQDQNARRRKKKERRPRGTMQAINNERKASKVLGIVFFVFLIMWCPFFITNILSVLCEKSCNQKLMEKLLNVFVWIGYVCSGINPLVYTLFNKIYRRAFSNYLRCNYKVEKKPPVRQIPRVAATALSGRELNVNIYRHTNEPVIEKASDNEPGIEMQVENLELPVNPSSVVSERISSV

Mus musculus = assay: Neurotoxicity in Swiss Webster mouse assessed as induction of motor impairment at 40 mg/kg administered via oral gavage measured after 10 to 60 mins by rotarod method; format: toxicity, organism-based; settings: in vivo
Summary of the method: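 Female mice were given a single oral gavage dose of 40 mg/kg, either in 50% PBS/40% propylene glycol/10% DMSO or, for poorly soluble compounds, in 2% polyethylene glycol plus 2.5% hydroxymethyl cellulose. Rotarod performance was tested 10, 30 and 60 min after dosing, with diazepam 5 mg/kg as positive control.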

[23] = molecular target: Voltage-gated inwardly rectifying potassium channel KCNH2 (Homo sapiens, UniProt Q12809); assay: Displacement of [3H]-dofetilide from human ERG expressed in HEK cell membranes at >10 uM after 60 to 90 mins by scintillation counting
Chain of Voltage-gated inwardly rectifying potassium channel KCNH2 (Q12809 whole entry): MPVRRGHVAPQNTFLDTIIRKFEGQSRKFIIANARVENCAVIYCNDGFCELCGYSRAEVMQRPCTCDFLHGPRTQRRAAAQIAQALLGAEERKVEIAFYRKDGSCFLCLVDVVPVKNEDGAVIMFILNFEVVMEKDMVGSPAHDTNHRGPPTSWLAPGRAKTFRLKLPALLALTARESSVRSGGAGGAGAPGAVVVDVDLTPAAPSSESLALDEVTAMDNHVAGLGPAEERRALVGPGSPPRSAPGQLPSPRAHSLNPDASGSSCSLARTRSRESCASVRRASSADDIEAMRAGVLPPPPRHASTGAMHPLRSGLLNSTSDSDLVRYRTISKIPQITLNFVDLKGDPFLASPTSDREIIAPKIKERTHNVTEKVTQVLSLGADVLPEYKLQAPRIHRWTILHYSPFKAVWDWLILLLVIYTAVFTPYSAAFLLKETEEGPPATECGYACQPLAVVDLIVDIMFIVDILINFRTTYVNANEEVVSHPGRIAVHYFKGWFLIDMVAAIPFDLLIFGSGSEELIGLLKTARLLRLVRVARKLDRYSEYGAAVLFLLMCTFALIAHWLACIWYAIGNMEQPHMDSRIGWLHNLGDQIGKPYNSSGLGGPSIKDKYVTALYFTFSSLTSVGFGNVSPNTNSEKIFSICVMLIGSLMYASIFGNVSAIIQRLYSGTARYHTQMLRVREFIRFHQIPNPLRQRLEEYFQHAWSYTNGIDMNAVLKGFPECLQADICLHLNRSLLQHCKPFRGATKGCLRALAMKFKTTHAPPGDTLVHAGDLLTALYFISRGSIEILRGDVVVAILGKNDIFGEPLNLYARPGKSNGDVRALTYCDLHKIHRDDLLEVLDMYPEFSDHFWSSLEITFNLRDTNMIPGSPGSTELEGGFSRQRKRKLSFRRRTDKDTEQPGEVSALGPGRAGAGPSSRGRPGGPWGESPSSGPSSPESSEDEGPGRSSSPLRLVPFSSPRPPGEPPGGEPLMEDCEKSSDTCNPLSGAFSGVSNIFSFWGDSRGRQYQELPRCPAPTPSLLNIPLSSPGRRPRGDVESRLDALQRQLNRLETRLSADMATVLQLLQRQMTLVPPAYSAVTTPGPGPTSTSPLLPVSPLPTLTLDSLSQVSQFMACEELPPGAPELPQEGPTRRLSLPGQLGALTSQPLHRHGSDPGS

Chain of 5-hydroxytryptamine receptor 7 (Homo sapiens) (P34969 whole entry): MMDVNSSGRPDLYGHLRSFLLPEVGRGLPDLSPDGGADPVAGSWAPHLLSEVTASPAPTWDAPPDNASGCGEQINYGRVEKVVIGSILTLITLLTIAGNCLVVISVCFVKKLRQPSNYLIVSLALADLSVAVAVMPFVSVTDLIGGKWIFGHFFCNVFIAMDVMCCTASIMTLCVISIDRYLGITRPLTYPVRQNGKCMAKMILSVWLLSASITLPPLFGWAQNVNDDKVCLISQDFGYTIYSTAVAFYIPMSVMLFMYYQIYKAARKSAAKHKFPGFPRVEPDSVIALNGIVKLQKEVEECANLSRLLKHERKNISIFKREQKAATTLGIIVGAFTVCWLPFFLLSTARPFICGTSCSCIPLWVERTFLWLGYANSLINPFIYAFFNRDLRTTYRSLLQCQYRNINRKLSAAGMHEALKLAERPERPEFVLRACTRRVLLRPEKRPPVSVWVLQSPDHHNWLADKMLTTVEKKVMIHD
Chain of 5-hydroxytryptamine receptor 2B (Homo sapiens) (P41595 whole entry): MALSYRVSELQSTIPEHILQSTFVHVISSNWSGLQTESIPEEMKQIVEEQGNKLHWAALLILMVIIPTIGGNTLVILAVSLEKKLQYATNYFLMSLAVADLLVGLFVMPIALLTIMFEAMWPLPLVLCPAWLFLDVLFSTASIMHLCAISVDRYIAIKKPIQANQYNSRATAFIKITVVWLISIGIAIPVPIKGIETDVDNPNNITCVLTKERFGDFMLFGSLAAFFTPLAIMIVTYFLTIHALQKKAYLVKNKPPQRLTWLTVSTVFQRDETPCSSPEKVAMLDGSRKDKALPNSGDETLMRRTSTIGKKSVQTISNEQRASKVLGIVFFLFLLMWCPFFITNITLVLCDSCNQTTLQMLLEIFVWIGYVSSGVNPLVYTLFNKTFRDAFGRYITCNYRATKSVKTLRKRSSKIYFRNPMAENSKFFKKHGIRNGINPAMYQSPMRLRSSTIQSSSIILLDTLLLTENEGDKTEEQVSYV
Chain of Mu-type opioid receptor (Homo sapiens) (P35372 whole entry): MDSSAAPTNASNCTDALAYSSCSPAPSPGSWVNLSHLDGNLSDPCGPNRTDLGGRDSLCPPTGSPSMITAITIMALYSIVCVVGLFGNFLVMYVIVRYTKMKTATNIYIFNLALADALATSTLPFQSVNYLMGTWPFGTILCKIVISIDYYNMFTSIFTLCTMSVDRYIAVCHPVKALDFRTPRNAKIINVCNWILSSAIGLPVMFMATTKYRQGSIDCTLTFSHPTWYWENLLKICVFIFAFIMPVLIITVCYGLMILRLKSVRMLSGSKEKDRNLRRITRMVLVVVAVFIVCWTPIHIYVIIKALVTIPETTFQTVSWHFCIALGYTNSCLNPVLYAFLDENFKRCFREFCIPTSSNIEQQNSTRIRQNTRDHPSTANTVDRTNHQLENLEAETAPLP

- Drug metabolism [1]: Metabolite_Detected
- Drug metabolism [2]: Metabolite_Detected
SMILES: [2H]C([2H])([2H])Oc1ccc2c3nn(-c4ccc(O)nc4)c(=O)c-3c[nH]c2c1

- Drug metabolism [3]: Metabolite_Detected
- Drug metabolism [4]: Metabolite_Detected
- Drug metabolism [1]: Metabolite_Detected
- Drug metabolism [2]: Metabolite_Detected
SMILES: O=c1c2c[nH]c3cc(O)ccc3c-2nn1-c1ccc(O)nc1

- Drug metabolism [5]: Metabolite_Detected
- Drug metabolism [6]: Metabolite_Detected
SMILES: COc1ccc(-n2nc3c4ccc(O)cc4[nH]cc-3c2=O)cc1

- Drug metabolism [3]: Metabolite_Detected
- Drug metabolism [4]: Metabolite_Detected
SMILES: COc1ccc2c3nn(-c4ccc(O)nc4)c(=O)c-3c[nH]c2c1

- Drug metabolism [7]: Metabolite_Detected
- Drug metabolism [8]: Metabolite_Detected
SMILES: COc1ccc2c3nn(-c4ccc(O)cc4)c(=O)c-3c[nH]c2c1

SMILES: COc1ccc(-n2nc3c4ccc(Br)cc4[nH]cc-3c2=O)cc1
- t1/2 (Liver): 1.7 h
- remaining at 1 h, 10 µM [9]: 66.9%
- remaining at 1 h, 10 µM [10]: 69%
- solubility [11]: 8.3 µM (≈ 3.07 µg/mL)
- solubility [12]: 3.3 µM (≈ 1.22 µg/mL)
- Activity [13]: < 0%
- Activity [14]: 900%
- Activity ([14]; tested as the 2H-labelled form): inactive
- Activity [15]: < 0%
- Activity [16]: < 0%
- Activity [17]: < 0%
- Activity [18]: < 0%
- inhibition (Rattus norvegicus): Active
- inhibition [19]: Active
- inhibition [20]: Active
- inhibition [21]: Active
- inhibition [22]: Active
- Activity (Mus musculus): Non-Toxic
- inhibition (INH) [23]: Not Active

- Drug metabolism [3]: Metabolite_Detected
- Drug metabolism [4]: Metabolite_Detected
SMILES: [2H]C([2H])([2H])Oc1ccc(-n2nc3c4ccc(O)cc4[nH]cc-3c2=O)cn1

SMILES: COc1cccc(-n2nc3c4cc(Cl)ccc4[nH]cc-3c2=O)c1
- t1/2 (Liver): 3.4 h
- remaining at 1 h, 10 µM [9]: 81.4%
- remaining at 1 h, 10 µM [10]: 59.8%
- solubility [11]: 6.8 µM (≈ 2.22 µg/mL)
- solubility [12]: 2.6 µM (≈ 0.847 µg/mL)
- Activity [13]: < 0%
- Activity [14]: 400%
- Activity ([14]; tested as the 2H-labelled form): inactive
- Activity [15]: < 0%
- Activity [16]: < 0%
- Activity [17]: < 0%
- Activity [18]: < 0%
- inhibition (Rattus norvegicus): Active
- Activity (Mus musculus): Non-Toxic
- inhibition (INH) [23]: Not Active

- Drug metabolism [7]: Metabolite_Detected
- Drug metabolism [8]: Metabolite_Detected
SMILES: [2H]C([2H])([2H])Oc1ccc(-n2nc3c4ccc(O)cc4[nH]cc-3c2=O)cc1

- Drug metabolism [5]: Metabolite_Detected
- Drug metabolism [6]: Metabolite_Detected
SMILES: [2H]C([2H])([2H])Oc1ccc2c3nn(-c4ccc(O)cc4)c(=O)c-3c[nH]c2c1

- Drug metabolism [1]: Metabolite_Detected
- Drug metabolism [2]: Metabolite_Detected
SMILES: COc1ccc(-n2nc3c4ccc(O)cc4[nH]cc-3c2=O)cn1

- Drug metabolism [7]: Metabolite_Detected
- Drug metabolism [8]: Metabolite_Detected
- Drug metabolism [5]: Metabolite_Detected
- Drug metabolism [6]: Metabolite_Detected
SMILES: O=c1c2c[nH]c3cc(O)ccc3c-2nn1-c1ccc(O)cc1
